Key:
[1] = Antiproliferative activity against mouse Colon 26-L5 cells by MTT assay; assay type: functional; settings: read-out: ED50 (the source's name)
Summary of the method: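 Murine colon 26-L5 carcinoma cells grown in RPMI-1640 with 10% fetal calf serum, 0.1% NaHCO3 and 2 mM glutamine. Cell viability in presence and absence of agent measured by MTT; 5-fluorouracil served as positive control. ED50 derived from the mean of six determinations.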

HT-1080 = assay: Antiproliferative activity against human HT1080 cells by MTT assay; assay type: functional; settings: read-out: ED50 (the source's name)
Summary of the method: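 Human HT-1080 fibrosarcoma cells grown in Eagle's MEM with 10% fetal calf serum, 0.1% NaHCO3 and 2 mM glutamine. Viability with and without test agent read by MTT assay; 5-fluorouracil as positive control. ED50 calculated from the mean of six determinations.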

Compound	EC50 [1] [µM]	EC50 (HT-1080) [µM]
COc1cc(O)cc2c1C(=O)C[C@@H](c1ccc(O)cc1)O2	> 100	> 100
O=C(/C=C(O)/C=C/c1ccc(O)cc1)CCc1ccc(O)cc1	62.6	> 100
COc1cc(O)cc(OC)c1C(=O)/C=C/c1ccc(O)cc1	28.7	50.5
CCO[C@H](/C=C/c1ccccc1)C[C@@H](O)CCc1ccc(O)cc1	94.6	> 100
COc1cc(/C=C/c2ccc(O)cc2)oc(=O)c1	20.7	20.1
O=C(/C=C/C=C/c1ccc(O)cc1)CCc1ccc(O)cc1	57.7	78.8
Oc1ccc(CC[C@H](O)C[C@@H](O)CCc2ccc(O)cc2)cc1	12.8	94.4
CO[C@H](/C=C/c1ccccc1)C[C@@H](O)CCc1ccc(O)cc1	86.4	> 100
CO[C@@H](/C=C/c1ccccc1)C[C@@H](O)CCc1ccc(O)cc1	> 100	> 100
CCO[C@@H](/C=C/c1ccccc1)C[C@@H](O)CCc1ccc(O)cc1	> 100	> 100
CO[C@@H](CCc1ccc(O)cc1)CC(=O)/C=C/c1ccc(O)cc1	5.2	10.1
CC(=O)/C=C/c1ccc(O)cc1	> 100	> 100
O=C(/C=C/c1ccc(O)cc1)c1ccc(O)cc1 [4,4'-DIHYDROXYCHALCONE]	> 100	> 100
O=Cc1ccc(O)cc1 [4-HYDROXYBENZALDEHYDE]	> 100	> 100
O=C(O)/C=C/c1ccc(O)cc1 [COUMARIC ACID]	> 100	> 100
COc1cc(/C=C/c2ccccc2)oc(=O)c1 [DESMETHOXYYANGONIN]	> 100	> 100
O=c1[nH]cc(F)c(=O)[nH]1 [FLUOROURACIL]	0.5	8
COc1cc(O)cc(O)c1C(=O)/C=C/c1ccc(O)cc1 [HELICHRYSETIN]	64.7	40.1
COC(=O)/C=C/c1ccc(O)cc1 [METHYL P-HYDROXYCINNAMATE]	84.2	> 100
Oc1cc(O)cc(O)c1 [PHLOROGLUCINOL]	26.4	20.9
CC[C@H](CC[C@@H](C)[C@H]1CC[C@H]2[C@@H]3CC=C4C[C@@H](O[C@@H]5O[C@H](CO)[C@@H](O)[C@H](O)[C@H]5O)CC[C@]4(C)[C@H]3CC[C@]12C)C(C)C [SITOGLUSIDE]	> 100	> 100
